Assays:
[1] = Protein binding in human plasma at 5 uM after 5 hrs by LC-MS/MS analysis; assay type: ADME, cell-free; conditions: read-out: PPB (converted)
[2] = Inhibition of PDE4 in human U937 cell lysates assessed as residual cAMP after 2.5 mins by LANCE assay
[3] = Inhibition of PDE4 in human PBMC assessed as reduction in LPS-induced TNFalpha release after 18 hrs by quantitative ELISA
[4] = Apparent permeability across apical to basolateral side in human Caco2 cells at 10 uM after 2 hrs by LC-MS/MS analysis; assay type: ADME, cell-based; conditions: Caco-2
[5] = Apparent permeability across basolateral to apical side in human Caco2 cells at 10 uM after 2 hrs by LC-MS/MS analysis; assay type: ADME, cell-based; conditions: Caco-2
[6] = Intrinsic clearance in human liver microsomes at 1 uM measured after 60 mins in presence NADPH by LC-MS/MS analysis; assay type: ADME, microsome; conditions: read-out: CLH
Summary of the method: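 Compound at 1 μM with human liver microsomes (0.8 mg protein/mL) in Dulbecco's buffer pH 7.4, 1 mM NADPH, 37 °C, in duplicate. Sampled at 0, 5, 10, 20, 30 and 60 min, quenched with ice-cold acetonitrile, and unchanged compound measured by LC−MS/MS. No-NADPH controls; midazolam (1 μM) as phase I control.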

[7] = Intrinsic clearance in human hepatocytes assessed per million cells at 1 uM measured after 90 mins by LC-MS/MS analysis; assay type: ADME, cell-based, Hepatocyte; conditions: read-out: CLH
Summary of the method: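 Compound at 1 μM with hepatocytes (1 million cells/mL) in Leibovitz L-15 at 37 °C, in duplicate. Sampled at 0, 10, 20, 30, 60 and 90 min, quenched with ice-cold acetonitrile, centrifuged, and unchanged compound measured by LC−MS/MS. Included 7-ethoxycoumarin and 7-hydroxycoumarin activity controls and cell-free medium controls.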

[8] = Metabolic stability in human lung S9 fraction assessed as compound remaining at 1 uM measured after 60 mins in presence of NADPH by LC-MS/MS analysis; assay type: ADME; conditions: read-out: Stability
[9] = Metabolic stability in human plasma assessed as compound remaining at 1 uM measured after 60 mins in presence of NADPH by LC-MS/MS analysis; assay type: ADME, cell-free; conditions: read-out: Stability
Rattus norvegicus = experiment: Anti-inflammatory activity in OVA-induced airway inflammation Brown Norway rat model assessed inhibition of eosinophils recruitment in bronchoalveolar lavage fluid administered intratracheally as powder formulation 2 hrs before aerosolized OVA challenge measured at 24 hrs post aerosolized OVA challenge; assay type: functional
Summary of the method: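 Male Brown Norway rats sensitized i.p. with OVA (1 mg/rat) plus Al(OH)3 (100 mg/rat) in saline on 3 consecutive days. Challenged 2–3 weeks later with nose-only 1% OVA aerosol for 30 min. Lactose-blended dry powder (10 mg/kg total powder) insufflated intratracheally; dose taken from needle weight difference. BAL with 3 × 4 mL HBSS/EDTA/HEPES at 24 h; total and differential counts by automated counter. ED50 from fitted dose–response curve.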

COc1ccc(S(=O)(=O)N2CCS[C@H]2C(=O)O[C@@H](Cc2c(Cl)c[n+]([O-])cc2Cl)c2ccc(OC(F)F)c(OCC3CC3)c2)cc1C(=O)N(C)C (relative stereo)
fraction unbound at 5 h, 5 µM [1]: 0.0017
IC50 [2]: 0.026 nM
IC50 [3]: 0.022 nM
Papp A→B at 2 h, 10 µM [4]: 0.23 ×10⁻⁶ cm/s
Papp B→A at 2 h, 10 µM [5]: 7.67 ×10⁻⁶ cm/s
microsomal CLint at 1 µM [6]: 360 µL/min/mg
hepatocyte CLint at 1 µM [7]: 47.6 µL/min/1e6 cells
remaining at 1 h, 1 µM [8]: 71.2%
remaining at 1 h, 1 µM [9]: 98.8%

O=C(O[C@@H](Cc1c(Cl)c[n+]([O-])cc1Cl)c1ccc(OC(F)F)c(OCC2CC2)c1)[C@H]1CCCN1S(=O)(=O)c1ccccc1
IC50 [2]: 0.06 nM
IC50 [3]: 0.34 nM

COCCC(=O)N1CCS[C@H]1C(=O)O[C@@H](Cc1c(Cl)c[n+]([O-])cc1Cl)c1ccc(OC(F)F)c(OCC2CC2)c1 (relative stereo)
IC50 [2]: 0.028 nM
IC50 [3]: 0.86 nM

O=C(O[C@@H](Cc1c(Cl)c[n+]([O-])cc1Cl)c1ccc(OC(F)F)c(OCC2CC2)c1)c1ccccc1
IC50 [2]: 0.072 nM

CCCC1O[C@@H]2C[C@H]3[C@@H]4CCC5=CC(=O)C=C[C@]5(C)[C@H]4[C@@H](O)C[C@]3(C)[C@]2(C(=O)CO)O1 (some centres not stated) [BUDESONIDE]
inhibition (Rattus norvegicus): Dose-dependent effect
ED50 (Rattus norvegicus; inhaled or nasal): 0.04 µmol/kg

CN(C)C(=O)c1cccc(S(=O)(=O)N2CSC[C@H]2C(=O)O[C@@H](Cc2c(Cl)c[n+]([O-])cc2Cl)c2ccc(OC(F)F)c(OCC3CC3)c2)c1
fraction unbound at 5 h, 5 µM [1]: 0.0017
IC50 [2]: 0.055 nM
IC50 [3]: 0.035 nM
Papp A→B at 2 h, 10 µM [4]: 2.8 ×10⁻⁶ cm/s
Papp B→A at 2 h, 10 µM [5]: 4.46 ×10⁻⁶ cm/s
microsomal CLint at 1 µM [6]: 268 µL/min/mg
hepatocyte CLint at 1 µM [7]: 25.9 µL/min/1e6 cells
remaining at 1 h, 1 µM [8]: 52.1%
remaining at 1 h, 1 µM [9]: 94%

Cc1cc(S(=O)(=O)N2CCS[C@H]2C(=O)O[C@@H](Cc2c(Cl)c[n+]([O-])cc2Cl)c2ccc(OC(F)F)c(OCC3CC3)c2)c(C)s1 (relative stereo)
IC50 [2]: 0.176 nM
IC50 [3]: 0.17 nM

O=C(c1ccccc1)c1ccsc1C(=O)O[C@@H](Cc1c(Cl)c[n+]([O-])cc1Cl)c1ccc(OC(F)F)c(OCC2CC2)c1
IC50 [2]: 0.32 nM

CN(C)C(=O)c1cccc(S(=O)(=O)N2CCS[C@@H]2C(=O)O[C@H](Cc2c(Cl)c[n+]([O-])cc2Cl)c2ccc(OC(F)F)c(OCC3CC3)c2)c1
IC50 [2]: 6.4 nM

O=C(O[C@@H](Cc1c(Cl)c[n+]([O-])cc1Cl)c1ccc(OC(F)F)c(OCC2CC2)c1)[C@@H]1CCCN1S(=O)(=O)c1ccccc1 (relative stereo)
IC50 [2]: 0.109 nM
IC50 [3]: 0.4 nM

O=C(O[C@@H](Cc1c(Cl)c[n+]([O-])cc1Cl)c1ccc(OC(F)F)c(OCC2CC2)c1)[C@@H]1SCCN1S(=O)(=O)c1ccccc1 (relative stereo)
IC50 [2]: 0.176 nM
IC50 [3]: 0.26 nM

CN(C)C(=O)c1cccc(S(=O)(=O)N2CCS[C@H]2C(=O)O[C@@H](Cc2c(Cl)c[n+]([O-])cc2Cl)c2ccc(OC(F)F)c(OC3CCCC3)c2)c1 (relative stereo)
IC50 [2]: 0.021 nM
IC50 [3]: 0.04 nM

O=C(O[C@@H](Cc1c(Cl)c[n+]([O-])cc1Cl)c1ccc(OC(F)F)c(OCC2CC2)c1)c1ccccc1S(=O)(=O)c1ccccc1
IC50 [2]: 0.323 nM

COc1ccc(S(=O)(=O)N2CCS[C@H]2C(=O)O[C@@H](Cc2c(Cl)c[n+]([O-])cc2Cl)c2ccc(OC(F)F)c(OCC3CC3)c2)cc1OC (relative stereo)
fraction unbound at 5 h, 5 µM [1]: 0.004
IC50 [2]: 0.041 nM
IC50 [3]: 0.057 nM
Papp A→B at 2 h, 10 µM [4]: 0.25 ×10⁻⁶ cm/s
Papp B→A at 2 h, 10 µM [5]: 0.82 ×10⁻⁶ cm/s
microsomal CLint at 1 µM [6]: 200 µL/min/mg
hepatocyte CLint at 1 µM [7]: 53.8 µL/min/1e6 cells
remaining at 1 h, 1 µM [8]: 50.7%
remaining at 1 h, 1 µM [9]: 101%

CN(C)C(=O)c1cccc(S(=O)(=O)N2CCS[C@@H]2C(=O)O[C@@H](Cc2c(Cl)c[n+]([O-])cc2Cl)c2ccc(OC(F)F)c(OCC3CC3)c2)c1
IC50 [2]: 0.047 nM
IC50 [3]: 0.047 nM

Cn1cnc(S(=O)(=O)N2CCS[C@H]2C(=O)O[C@@H](Cc2c(Cl)c[n+]([O-])cc2Cl)c2ccc(OC(F)F)c(OCC3CC3)c2)c1
fraction unbound at 5 h, 5 µM [1]: 0.015
IC50 [2]: 0.02 nM
IC50 [3]: 0.028 nM
Papp A→B at 2 h, 10 µM [4]: 0.22 ×10⁻⁶ cm/s
Papp B→A at 2 h, 10 µM [5]: 3.95 ×10⁻⁶ cm/s
microsomal CLint at 1 µM [6]: 281 µL/min/mg
hepatocyte CLint at 1 µM [7]: 66.9 µL/min/1e6 cells
remaining at 1 h, 1 µM [8]: 77.7%
remaining at 1 h, 1 µM [9]: 101%

CN(C)C(=O)c1cccc(S(=O)(=O)N2CCS[C@H]2C(=O)O)c1
IC50 [3]: > 1000 nM

— ChEMBL document CHEMBL4024768, “Discovery and Optimization of Thiazolidinyl and Pyrrolidinyl Derivatives as Inhaled PDE4 Inhibitors for Respiratory Diseases” (J Med Chem, 2017)
